Assay outcomes from PubChem BioAssay.
MEKK2 WT-MEK5 – modulators of MEK5 binding to wildtype MEKK2, primary screen, biochemical, multiplex bead flow cytometry, Alexa488-MEK5 | binding response (% of control), % at 10 µM | Mitogen-activated protein kinase kinase kinase 2 (Homo sapiens), Q9Y2U5 | Alexa488-MEK5 binding to MEKK2 WT; actives lie on both sides | 1.1% of 290,000 active; in the data active = binding response below about 67% or above about 130%
Apaf-1 inh – inhibitors of human Apaf-1 apoptosome, primary screen, biochemical, DEVD-Rh110 fluorescence, uHTS. inhibition, % at 20 µM. reconstituted apoptosome caspase-3 activity. AID 489030, 2010. 0.71% of 330,000 active; active = inhibition of at least 40% at 20 µM
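detection = Rh110 fluorescence intensity | test system = biochemical Apaf-1 apoptosome reconstitution | also added = cytochrome c and DEVD-Rh110 substrate | schedule = 30 min plus 50 min, RT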
UBC13 inh – UBC13 polyubiquitin chain formation inhibitors, primary screen, biochemical, TR-FRET, uHTS | Ubiquitin-conjugating enzyme E2 N (Homo sapiens), P61088 | inhibition, % at 20 µM | 0.47% of 330,000 active | AID 485273, 2010; in the data active = inhibition above about 45%, passing the limit was not always enough
MEKK3 PB1 HTS – modulators of MEKK3-MEK5 PB1 binding, primary screen, biochemical, wildtype MEKK3, multiplex bead flow cytometry, Alexa488-MEK5. Mitogen-activated protein kinase kinase kinase 3 (Homo sapiens), Q99759. bead-based flow cytometry, Alexa488-MEK5 binding to MEKK3; actives lie on both sides; 0 = blocked by unlabeled MEK5, 100 = vehicle. binding response (% of control), % at 10 µM. 1.4% of 290,000 active;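 active = binding response more than 3 SD above or below the average of its plate-row segment, actives on both sides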;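 note: Alexa488 bead fluorescence after subtracting the streptavidin-only scavenger bead signal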
Target sequence (Q99759 whole entry, looked up): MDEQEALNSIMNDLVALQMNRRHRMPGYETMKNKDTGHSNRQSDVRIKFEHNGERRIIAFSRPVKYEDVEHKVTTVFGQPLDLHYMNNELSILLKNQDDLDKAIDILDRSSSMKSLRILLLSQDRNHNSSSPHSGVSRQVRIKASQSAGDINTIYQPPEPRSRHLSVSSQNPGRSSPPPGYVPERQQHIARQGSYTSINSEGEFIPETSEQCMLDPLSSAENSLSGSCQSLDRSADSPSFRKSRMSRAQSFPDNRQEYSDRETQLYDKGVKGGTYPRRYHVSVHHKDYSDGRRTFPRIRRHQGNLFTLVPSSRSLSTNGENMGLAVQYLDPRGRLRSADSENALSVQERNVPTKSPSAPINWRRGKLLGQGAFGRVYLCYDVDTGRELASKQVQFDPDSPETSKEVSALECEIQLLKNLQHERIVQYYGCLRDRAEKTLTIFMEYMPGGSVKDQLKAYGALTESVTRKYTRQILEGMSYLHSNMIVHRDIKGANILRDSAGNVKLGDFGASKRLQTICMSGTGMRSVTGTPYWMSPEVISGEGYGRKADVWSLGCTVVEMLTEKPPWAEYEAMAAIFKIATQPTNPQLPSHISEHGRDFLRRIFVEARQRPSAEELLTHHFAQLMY
UCH37 DUB inh – inhibitors of human UCH37 deubiquitinase, primary screen, biochemical, Ub-AMC cleavage, fluorescence; Ubiquitin carboxyl-terminal hydrolase isozyme L5 (Homo sapiens), Q9Y5K5; purified proteasome/UCH37; 0.33% of 330,000 active; AID 588478, 2011; inhibition, % (test concentration not listed);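 active = mean inhibition over replicate wells above about 20%, limit read from the data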
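Material: human UCH37 enzyme supplied as purified proteasome complex. Measure: % inhibition of Ub-AMC cleavage fluorescence. Medium: pH 7.4 Tris-HCl (50 mM) with ovalbumin, ATP-MgCl2, DTT. Times: 30 min preincubation with enzyme, 25 min cleavage at room temperature. Detection: AMC fluorescence intensity at 355/460 nm.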
MEKK2 mut-MEK5 – MEK5 binding signal on mutant MEKK2 PB1, primary screen, biochemical, multiplex bead flow cytometry, Alexa488-MEK5 | Alexa488-MEK5 binding to MEKK2 mutant | percent response, % at 10 µM | 0.35% of 290,000 active | AID 1530, 2009; in the data active = percent response above about 24%, passing the limit was not always enough
Each line names hits and unclear results; the compound was inactive in the other large screens; [ ] = another dose, or the depositor's remark. The list is not random: actives were taken first. Their share in the collection is about 3%.

CS(=O)(=O)c1ncc(Cl)c(C(=O)Nc2ccc(OC(F)F)cc2)n1	none (no result: UCH37 DUB inh)
CNC[C@H]1Oc2ccc(NC(=O)Nc3ccc(OC)cc3)cc2C(=O)N([C@@H](C)CO)C[C@H]1C	Apaf-1 inh 45, UBC13 inh 48 (no result: MEKK2 WT-MEK5, MEKK3 PB1 HTS, UCH37 DUB inh, MEKK2 mut-MEK5)
CN(C)/C(CN1CCN(C=O)CC1)=C1\N=C(c2ccccc2)OC1=O	UCH37 DUB inh 20
CCC(=O)/C=C1/Sc2ccccc2N1CC	UCH37 DUB inh 22
O=C1NCCCC2c3cc(O)c4ccccc4c3OC12N1CCCCC1 (centres undefined)	Apaf-1 inh 93.0 (no result: UCH37 DUB inh)
Cc1ccc(N(C(=O)C2CCCC2)C2C=CS(=O)(=O)C2)cc1 (centres undefined)	none
Cc1cccc(C)c1NC(=O)CSc1nc(C2CC2)nc2ccccc12	none
CSCCC(NC(=O)c1ccccc1Br)C(=O)NCC(C)(C)N1CCOCC1 (centres undefined)	none (no result: MEKK2 WT-MEK5, MEKK3 PB1 HTS, MEKK2 mut-MEK5)
O=C1NCCCC2c3c(cc(Br)c(O)c3Br)OC12N1CCOCC1 (centres undefined)	none
Cc1cccc(OCC(O)CN2CCN(c3ccccn3)CC2)c1C (centres undefined)	none
Nc1c(C(=O)NCc2ccco2)c2nc3ccccc3nc2n1CCc1ccc(F)cc1	Apaf-1 inh 77.6
Clc1nc2ccccc2cc1/C=N/Nc1nc2ccccc2[nH]1	MEKK3 PB1 HTS 156.0 (no result: UCH37 DUB inh)
COc1ccc(NC(=O)CSc2n[nH]c(C)c2[N+](=O)[O-])cc1	none (no result: UCH37 DUB inh)
CCOC(=O)N=Nc1c2ccccc2c2nc3no[nH]c3nc12	Apaf-1 inh 88
Cc1cc2oc3ccc(NCCCn4ccnc4)cc3c(=O)c2cc1C	none
Cc1ccc(C(=O)OCC(=O)Nc2ncc(Cl)cc2Cl)cc1NC(=O)c1ccco1	none
Cc1cccc(C(=O)NC(=S)NNC(=O)c2ccccc2Cl)c1	none
Cc1oc(-c2cccc(Cl)c2)nc1CN1CCC(C(=O)NCCCN2CC(C)CC(C)C2)CC1 (centres undefined)	MEKK2 WT-MEK5 139
CCc1ccc2oc(C(=O)NCC(c3ccc(OC)cc3)N3CCCCC3)c(C)c2c1 (centres undefined)	MEKK2 mut-MEK5 26
Nc1nn2c(-c3ccccc3)cc(=O)[nH]c2c1N=Nc1ccc(O)cc1	Apaf-1 inh 40.6
O=C(O)CCN1C(=O)/C(=C/c2ccc(-c3nc4ccccc4s3)o2)SC1=S	none (no result: MEKK2 WT-MEK5, MEKK3 PB1 HTS, MEKK2 mut-MEK5)
O=C(Nc1ccccc1C(=O)O)c1ccc(NC(=O)C2CC2)cc1	MEKK2 WT-MEK5 1.0[inhibitor]
CC(C)c1ccc(NC2CCCN(C(=O)c3cnn(C(C)C)c3)C2)cc1 (centres undefined)	none
CNC[C@@H]1Oc2ccc(NC(=O)Nc3cccc4ccccc34)cc2C(=O)N([C@@H](C)CO)C[C@@H]1C	Apaf-1 inh 57, UBC13 inh 48 (no result: MEKK2 WT-MEK5, MEKK3 PB1 HTS, UCH37 DUB inh, MEKK2 mut-MEK5)
COc1ccc(C(=O)/C=C2\Sc3ccccc3N2C)cc1	none
Cc1ccc(/C=C2\C(=N)N3N=C(CC(=O)N4CCOCC4)SC3=NC2=O)o1	none
CC(C)(C)c1nnc(NC(=O)Nc2ccc(Cl)cc2)s1	MEKK2 WT-MEK5 -4.0
O=C(CSc1nnc(-c2cccnc2)s1)Nc1ccnc2ccccc12	none
CCOC(=O)C1CCN(C(=O)COC(=O)c2ccc([N+](=O)[O-])o2)CC1	UCH37 DUB inh 20 (no result: MEKK2 WT-MEK5, MEKK3 PB1 HTS, MEKK2 mut-MEK5)
CN(C)S(=O)(=O)c1ccc(C(=O)OCC(=O)Nc2ccc(OC(F)F)cc2)cc1	none
O=C(Cc1csc(-c2ccccc2)n1)Nc1ccc(C(F)(F)F)cc1	none
CCCCCCCc1ccc(C2NC(=S)NC3=C2C(=O)c2ccccc23)cc1 (centres undefined)	Apaf-1 inh 44.1
O=C(O)CC1S/C(=N/N=C/c2ccc(-c3ccc(Cl)c([N+](=O)[O-])c3)o2)NC1=O (centres undefined)	none (no result: UCH37 DUB inh)
c1ccc([C@H]2CNCCN2CCc2cccc3ccccc23)cc1	Apaf-1 inh 55 (no result: MEKK2 WT-MEK5, MEKK3 PB1 HTS, MEKK2 mut-MEK5)
COc1cc2c(cc1NC(=O)c1cc(-c3ccncc3)nc3ccccc13)oc1ccccc12	MEKK2 WT-MEK5 16.0
Nc1nc(N)nc(-c2cc(O)ccc2O)n1	none (no result: MEKK2 WT-MEK5, MEKK3 PB1 HTS, MEKK2 mut-MEK5)
CC1=NN(c2cccc(C(=O)O)c2)C(=O)/C1=C\C=C/c1ccccc1	none
CC(C)(C)c1cc(CCC(=O)N2CCC2)cc(C(C)(C)C)c1O	MEKK2 mut-MEK5 25
O=C(NCc1ccco1)C1CC(c2ccc(C(F)(F)F)cc2)=NO1 (centres undefined)	UCH37 DUB inh 27
O=S(=O)(NCCc1ccccc1)c1cccc(S(=O)(=O)N2CCOCC2)c1	none
COc1ccc(C(CNC(=O)c2oc3cc(Br)ccc3c2C)N2CCCCC2)cc1 (centres undefined)	MEKK2 WT-MEK5 141, MEKK2 mut-MEK5 30
NCCCCCNC(=O)C=NO	none (no result: MEKK2 WT-MEK5, Apaf-1 inh, UBC13 inh, MEKK3 PB1 HTS, MEKK2 mut-MEK5)
CC(OC(=O)CN(C)S(=O)(=O)c1ccc(Cl)cc1)C(=O)Nc1cccc(Cl)c1 (centres undefined)	none
O=C1CCN(CCCc2ccccc2)CCN1[C@H](CO)c1ccccc1	UCH37 DUB inh 28.1
CC1CCN(CCCNC(=O)c2cc3c(Cl)nc4ccccc4c3s2)CC1	MEKK2 WT-MEK5 154
Cc1[nH]c2ccccc2c1C=NNC(=O)c1ccccc1	none (no result: MEKK2 WT-MEK5, Apaf-1 inh, UBC13 inh, MEKK3 PB1 HTS, MEKK2 mut-MEK5)
C#CCOCCOCCOCCNc1nc(N2CCN(C(=O)[C@H](Cc3cc4ccccc4[nH]3)n3cc(C(N)CC(C)C)nn3)CC2)nc(N2CCN(C(=O)[C@H](CCC(=O)O)n3cc(C(N)[C@H](C)CC)nn3)CC2)n1 (some centres undefined)	none
CC(C)c1ccc(-c2nc3ccccc3s2)cc1	MEKK2 WT-MEK5 -3.0
O=C(CSc1nc2ncc(Cl)cc2[nH]1)NCCc1ccc(F)cc1	none
COc1ccc(C(CNC(=O)c2oc3ccc(OC)cc3c2C)N2CCCC2)cc1 (centres undefined)	none (no result: MEKK2 WT-MEK5, MEKK3 PB1 HTS, MEKK2 mut-MEK5)
CCC1CCc2sc(C(=O)NCC(c3ccc(OC)cc3)N3CCCC3)cc2C1 (centres undefined)	Apaf-1 inh 46 (no result: MEKK2 WT-MEK5, MEKK3 PB1 HTS, UCH37 DUB inh, MEKK2 mut-MEK5)
C#CCOCCOCCOCCNc1nc(N2CCN(C(=O)[C@H](Cc3cc4ccccc4[nH]3)n3cc([C@@H](N)Cc4ccc(O)cc4)nn3)CC2)nc(N2CCN(C(=O)[C@H](Cc3cc4ccccc4[nH]3)n3cc([C@@H](N)CC(C)C)nn3)CC2)n1	MEKK2 WT-MEK5 201, MEKK2 mut-MEK5 54 (no result: Apaf-1 inh, UBC13 inh, UCH37 DUB inh)
COc1cccc(N=Nc2c(=O)[nH]n3c(=O)c4c([nH]c23)CCC4)c1	UCH37 DUB inh 20.2
CS(=O)(=O)N(Cc1ccc(C(=O)NC2CCCC2)cc1)c1ccccc1	none
COc1ccc(C(=O)Nc2ccccc2)cc1S(=O)(=O)NCc1ccco1	none
Cc1cc[n+](CC(=O)c2ccc3c(c2)OCCO3)cc1	UCH37 DUB inh 24
CC(=O)NS(=O)(=O)c1ccc(NC(=O)c2cc(-c3ccc(C)cc3)nc3ccccc23)cc1	none
